Results taken from article PMC4955683 (Nature chemical biology, 2016).

What was measured:
[1] = HPLC analysis of SIRT6 binding to NAD+; details: 10 µM SIRT6 incubated with 10 µM NAD+, 10 kDa cutoff membrane
Outline: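 SIRT6 (10 µM; WT, G60A or H133Y) was incubated with 10 µM NAD+ in 25 mM Tris-HCl pH 8.0, 50 mM NaCl for 30 min at room temperature. The mix was diluted to 500 µL and spun through a 10 kDa membrane (15,000 g, 20 min). The filtrate (unbound NAD+) was lyophilized, redissolved in water and quantified by HPLC.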

RPL17 and RPS7 = RPL17 and RPS7 in exosomes from MEFs; format: cell-based, mouse; details: exosomes from Sirt6 KO MEFs expressing SIRT6
Outline: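 MEFs at 90% confluence were washed with PBS and serum-free DMEM, then conditioned in serum-free medium for 12 h. Medium was cleared at 500 g (5 min) and 3,000 g (20 min), then passed through a 0.2 µm filter. Filtrate was ultracentrifuged at 100,000 g for 2 h, and pellets were washed, re-pelleted and lysed in NP-40 buffer. Blots used RPL17/RPS7 antibodies (1:1000, 4 °C 12 h) with ECL detection.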

TNFα = assay: ELISA analysis of TNFα secretion in MEFs; format: cell-based, Human; details: SIRT6 stably expressed in Sirt6 KO MEFs
Sirt6 KO MEFs [2] = assay: Secreted and intracellular protein levels in MEFs; format: cell-based, mouse; details: SIRT6 overexpressed in Sirt6 KO cells
Outline: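 MEFs at 90% confluence were washed with PBS and serum-free DMEM, then kept in serum-free DMEM for 12 h. Medium was cleared at 500 g (5 min) and 3,000 g (10 min) and concentrated on 10 kDa filters. Western blots were probed for VCP, RPL17, RPS7, COL5A1, COL6A1 and CXCL1 (1:1000, 4 °C 12 h), followed by secondary antibody (1:3000, 1 h RT) and ECL detection.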

Sirt6 KO MEFs [3] = assay: Cell viability after glucose starvation; format: cell-based, mouse; details: SIRT6 expressed in Sirt6 KO MEFs, glucose free medium 72 h
Outline: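 Stable SIRT6-expressing Sirt6 KO MEFs were selected with […] puromycin 48 h post-infection, with empty pCDH vector as control, and grown in DMEM/10% heat-inactivated FBS. Cells were seeded at 3,000/well and switched after 48 h to glucose-free DMEM/10% FBS for 72 h. They were then fixed in cold methanol, stained with 0.2% crystal violet, solubilized in 0.5% SDS/50% ethanol, and read at 550 nm.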

H3K9 myristoyl peptide [4] = assay: Defatty-acylation assay, SIRT6 purified from HEK 293T cells; format: biochemical; details: 0.2 µM SIRT6 from HEK293T cells, 5 µM Myr-H3K9, 1 mM NAD+, 37°C, 60 min
Outline: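 SIRT6 WT or mutants were affinity-purified from HEK 293T lysates on anti-Flag gel, eluted with 3X FLAG peptide and buffer-exchanged on a 10 kDa membrane. Reaction buffer was 25 mM Tris-HCl pH 8.0, 50 mM NaCl, 1 mM DTT. Reactions were quenched with cold acetonitrile and centrifuged, and supernatants were analysed by C18 reverse-phase HPLC (water/acetonitrile, 0.1% TFA) for H3K9 peptide formation.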

[5] = Thermal shift assay and tryptophan fluorescence emission spectra; format: physicochemical
[6] = tested on: H3K9 palmitoyl, TNFα myristoyl and H3K9 octanoyl peptides; assay: Defatty-acylation assay on other fatty-acyl peptides; format: biochemical
[7] = tested on: IAP2, GLS, RPL3 and MnSOD; assay: mRNA levels of SIRT6-regulated genes in Sirt6 KO MEFs; format: cell-based, mouse; details: SIRT6 overexpressed in Sirt6 KO MEFs
H3K9 acetyl peptide = assay: Deacetylation assay, SIRT6 WT and mutants purified from E. coli; format: biochemical; details: 2 µM SIRT6, 25 µM H3K9 acetyl peptide, 1 mM NAD+, 300 µM palmitic acid, 37°C, 2 hours
Outline: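 Full-length human SIRT6 (WT or mutant) was expressed from pET28a in E. coli BL21(DE3). Reactions (40 µL) contained 25 mM Tris-HCl pH 8.0, 50 mM NaCl and 1 mM DTT plus the listed components. They were quenched with an equal volume of cold acetonitrile and centrifuged. Supernatants were run on C18 HPLC using a water/acetonitrile 0.1% TFA gradient to quantify deacetylated H3K9 peptide.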

[8] = NAD+ binding by intrinsic tryptophan fluorescence; details: read-out: Kd for NAD^+ in the presence of H3K9 acetyl peptide, 1 mM H3K9 acetyl peptide
Outline: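 SIRT6 (3 µM) in 25 mM Tris-HCl pH 7.4, 150 mM NaCl, 10% glycerol was premixed with 1 mM tryptophan-free Ac-H3K9 and titrated with NAD+. Excitation was 295 nm with emission scanned 320–390 nm, using peak maxima. Fraction bound was (F−F0)/(Fsat−F0), and Kd came from a one-site quadratic binding fit with [E] = 3 µM.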

[9] = tested on: SIRT6 (self ADP-ribosylation); assay: In vitro mono-ADP-ribosylation assay; format: biochemical, human; details: 2.5 µM SIRT6, 50 µM 6-alkyne-NAD, 30°C, 30 min
Outline: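 Reactions contained SIRT6 WT or mutants in 25 mM Tris-HCl pH 8.0, 50 mM NaCl, 1 mM DTT, with NAD+ replacing 6-alkyne-NAD as negative control. Click chemistry with BODIPY-N3, TBTA, CuSO4 and TCEP ran 30 min at room temperature. Samples were boiled in SDS buffer, separated on 12% SDS-PAGE and destained 2 h, and ADP-ribosylation was read as in-gel BODIPY fluorescence.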

[10] = tested on: acetyl-H3K9 and acetyl-H3K56; format: cell-based, Human; details: flag-tagged SIRT6 overexpressed in SIRT6 KO 293T cells
Outline: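 Sirt6 KO HEK 293T cells in DMEM/10% heat-inactivated FBS were transiently transfected with SIRT6 WT, mutants or empty pCMV4a. Blots were probed with Ac-H3K9, Ac-H3K56 and histone H3 antibodies (1:5000; acetyl antibodies 4 °C 12 h), then secondary antibody (1:3000, 1 h RT). Detection was by ECL chemiluminescence; band intensities were quantified as mean ± s.d. of three replicates.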

H3K9 myristoyl peptide [11] = assay: Demyristoylation steady-state kinetics; format: biochemical

| Substance | NAD^+ bound to SIRT6 [1] [%] | RPL17 and RPS7 in exosomes (RPL17 and RPS7) | TNFα secretion (TNFα) | secreted levels of Group 1 proteins (RPL17, RPS7, VCP) (Sirt6 KO MEFs [2]) | secreted levels of Group 2 proteins (COL6A1, COL5A1, CXCL1) (Sirt6 KO MEFs [2]) | glucose starvation-caused cell death (Sirt6 KO MEFs [3]) | defatty-acylase activity, substrate conversion (H3K9 myristoyl peptide [4]) [%] | stability and fluorescence with H3K9 myristoyl peptide ([5]; 0.1 mM H3K9 myristoyl peptide) | stability and fluorescence with H3K9 acetyl peptide ([5]; 1 mM H3K9 acetyl peptide) | thermal stability ([5]; without peptide, versus SIRT6 WT, 37 to 62 °C for 3 min) | defatty-acylase activity on other fatty-acyl peptides [6] | transcriptional suppression of IAP2, GLS, RPL3 and MnSOD [7] | H3K9 acetyl peptide hydrolyzed/converted to H3K9 peptide (H3K9 acetyl peptide) | Kd [8] [µM] | ADP-ribosyltransferase (ART) activity [9] | H3K9 and H3K56 acetylation levels in cells [10] | decrease of kcat of demyristoylation versus SIRT6 WT (H3K9 myristoyl peptide [11]) [fold] | increase of Km of demyristoylation versus SIRT6 WT (H3K9 myristoyl peptide [11]) [fold] |
| --- | --- | --- | --- | --- | --- | --- | --- | --- | --- | --- | --- | --- | --- | --- | --- | --- | --- | --- |
| SIRT6 H133Y | 59 ± 3 | can be detected | no effect on TNFα secretion | – | – | – | – | – | – | – | – | – | – | – | – | – | – | – |
| SIRT6 G60A | 2.0 ± 0.7 | not in exosomes | promoted TNFα secretion | decreased the secreted levels to that in Sirt6 WT cells | restored the secreted levels to that in Sirt6 WT cells | neither SIRT6 G60A nor H133Y did | 25.6 | became similar to those of SIRT6 WT | not affected | decreased thermal stability | robust defatty-acylase activities | could not | approximately 1.8% | 634 ± 91 | no observable ART activity | no detectable deacetylase activity in cells | 1.9 | 1.8 |
| SIRT6 R65A | – | – | – | – | – | – | – | – | – | – | – | – | – | – | weak self ADP-ribosylation activities | – | – | – |
